Experimental data reported in ChEMBL document CHEMBL4354804, “Discovery of a New Isoxazole-3-hydroxamate-Based Histone Deacetylase 6 Inhibitor SS-208 with Antitumor Activity in Syngeneic Melanoma Mouse Models” (J Med Chem, 2019).
Each block holds one molecule with its values, some of them ahead of it.

Assays:
Homo sapiens [1] = species on record: Homo sapiens; experiment: Selectivity index, ratio of IC50 for recombinant full length C-terminal His/FLAG tagged human HDAC1 (1 to 482 residues) expressed in baculovirus infected sf9 insect cells using p53 (379 to 382 residues) derived fluorogenic peptide RHKKAc as substrate preincubated for 5 to 10 mins followed by …
Salmonella typhimurium [2] = experiment: Genotoxicity against Salmonella Typhimurium TA1537 assessed as revertant colonies at 0.075 to 250 ug/well by Ames test; assay type: toxicity, organism-based; conditions: salmonella enterica subsp. enterica serovar typhimurium
[3] = Half life in human liver microsomes in presence of NADPH; assay type: ADME, Microsome
Method in brief: (§1)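 Liver microsomal stability in mouse and human microsomes with NADPH; half-life in minutes.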

Salmonella typhimurium [4] = experiment: Genotoxicity against Salmonella Typhimurium TA97A assessed as revertant colonies at 0.075 to 250 ug/well in presence of mammalian microsomal enzyme S9 mix by Ames test; assay type: toxicity, organism-based; conditions: salmonella enterica subsp. enterica serovar typhimurium
[5] = Half life in mouse liver microsomes in presence of NADPH; assay type: ADME, Microsome
Method in brief: as §1

Salmonella typhimurium [6] = experiment: Genotoxicity against Salmonella Typhimurium TA97A assessed as revertant colonies at 0.075 to 250 ug/well by Ames test; assay type: toxicity, organism-based; conditions: salmonella enterica subsp. enterica serovar typhimurium
Salmonella typhimurium [7] = experiment: Genotoxicity against Salmonella Typhimurium TA1537 assessed as revertant colonies at 0.075 to 250 ug/well in presence of mammalian microsomal enzyme S9 mix by Ames test; assay type: toxicity, organism-based; conditions: salmonella enterica subsp. enterica serovar typhimurium
[8] = molecular target: T1, Protein deacetylase HDAC6 (Homo sapiens, UniProt Q9UBN7); experiment: Inhibition of human recombinant HDAC6 using fluorogenic substrate incubated for 30 mins by fluorescence assay
T1 sequence (Q9UBN7 whole entry): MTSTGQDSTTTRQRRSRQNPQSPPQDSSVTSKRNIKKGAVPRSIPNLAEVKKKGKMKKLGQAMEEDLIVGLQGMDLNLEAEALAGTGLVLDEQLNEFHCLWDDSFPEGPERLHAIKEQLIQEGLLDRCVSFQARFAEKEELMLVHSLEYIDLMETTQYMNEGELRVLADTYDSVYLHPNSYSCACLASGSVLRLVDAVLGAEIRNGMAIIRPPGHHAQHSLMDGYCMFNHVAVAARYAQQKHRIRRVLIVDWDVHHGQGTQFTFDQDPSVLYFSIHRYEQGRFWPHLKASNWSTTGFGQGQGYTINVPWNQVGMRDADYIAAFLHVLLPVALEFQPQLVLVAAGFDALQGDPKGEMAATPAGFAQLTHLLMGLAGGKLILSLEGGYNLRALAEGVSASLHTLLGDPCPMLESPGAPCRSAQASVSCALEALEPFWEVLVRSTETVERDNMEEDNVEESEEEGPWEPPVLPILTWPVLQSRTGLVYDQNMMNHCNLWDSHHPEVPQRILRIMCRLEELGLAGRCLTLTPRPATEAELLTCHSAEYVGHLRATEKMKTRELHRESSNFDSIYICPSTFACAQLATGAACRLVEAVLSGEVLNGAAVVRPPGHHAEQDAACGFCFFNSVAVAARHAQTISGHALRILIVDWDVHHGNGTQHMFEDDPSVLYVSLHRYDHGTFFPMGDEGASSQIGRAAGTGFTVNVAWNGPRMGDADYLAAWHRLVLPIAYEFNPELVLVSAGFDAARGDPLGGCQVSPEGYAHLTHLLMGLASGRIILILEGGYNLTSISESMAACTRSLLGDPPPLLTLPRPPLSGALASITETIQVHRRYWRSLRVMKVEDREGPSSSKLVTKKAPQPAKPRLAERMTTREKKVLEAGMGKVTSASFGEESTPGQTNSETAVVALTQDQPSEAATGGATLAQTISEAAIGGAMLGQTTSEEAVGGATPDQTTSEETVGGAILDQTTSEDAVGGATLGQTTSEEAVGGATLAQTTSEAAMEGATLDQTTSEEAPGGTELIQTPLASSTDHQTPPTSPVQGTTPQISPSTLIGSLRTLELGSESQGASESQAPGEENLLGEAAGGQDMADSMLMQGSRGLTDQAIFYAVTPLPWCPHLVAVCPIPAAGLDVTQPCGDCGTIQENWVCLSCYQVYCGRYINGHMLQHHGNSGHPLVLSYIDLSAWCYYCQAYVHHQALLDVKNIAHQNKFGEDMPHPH

Homo sapiens [9] = species on record: Homo sapiens; experiment: Selectivity index, ratio of IC50 for inhibition of human recombinant HDAC1 using fluorogenic substrate incubated for 15 mins by fluorescence assay to IC50 for inhibition of human recombinant HDAC6 using fluorogenic substrate incubated for 30 mins by fluorescence assay
Histone deacetylase 1 [10] = molecular target: T2, Histone deacetylase 1 (Homo sapiens, UniProt Q13547); experiment: Inhibition of human recombinant HDAC1 using fluorogenic substrate incubated for 15 mins by fluorescence assay
T2 sequence (Q13547 whole entry): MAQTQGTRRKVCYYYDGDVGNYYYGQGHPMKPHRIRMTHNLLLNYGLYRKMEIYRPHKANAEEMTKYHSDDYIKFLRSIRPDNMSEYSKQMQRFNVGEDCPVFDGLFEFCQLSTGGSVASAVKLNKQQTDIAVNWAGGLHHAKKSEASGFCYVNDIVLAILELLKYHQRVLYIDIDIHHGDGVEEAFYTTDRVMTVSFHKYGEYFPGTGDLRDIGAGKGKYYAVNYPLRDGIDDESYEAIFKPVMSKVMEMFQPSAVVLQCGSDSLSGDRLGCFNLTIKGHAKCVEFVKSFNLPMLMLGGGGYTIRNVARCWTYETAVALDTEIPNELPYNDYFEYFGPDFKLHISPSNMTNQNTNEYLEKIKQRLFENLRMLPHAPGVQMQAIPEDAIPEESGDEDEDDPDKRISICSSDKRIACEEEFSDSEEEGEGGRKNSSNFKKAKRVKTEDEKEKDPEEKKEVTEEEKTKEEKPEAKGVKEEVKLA

Histone deacetylase 4 = Histone deacetylase 4 (Homo sapiens, UniProt P56524); experiment: Inhibition of recombinant human HDAC4 expressed in HEK293T/17 cells using Boc-Lys(TFA)-AMC as substrate preincubated for 10 mins followed by substrate addition and measured after 30 mins by fluorescence-based assay
Histone deacetylase 4, sequence (P56524 whole entry, the tested form may be a part): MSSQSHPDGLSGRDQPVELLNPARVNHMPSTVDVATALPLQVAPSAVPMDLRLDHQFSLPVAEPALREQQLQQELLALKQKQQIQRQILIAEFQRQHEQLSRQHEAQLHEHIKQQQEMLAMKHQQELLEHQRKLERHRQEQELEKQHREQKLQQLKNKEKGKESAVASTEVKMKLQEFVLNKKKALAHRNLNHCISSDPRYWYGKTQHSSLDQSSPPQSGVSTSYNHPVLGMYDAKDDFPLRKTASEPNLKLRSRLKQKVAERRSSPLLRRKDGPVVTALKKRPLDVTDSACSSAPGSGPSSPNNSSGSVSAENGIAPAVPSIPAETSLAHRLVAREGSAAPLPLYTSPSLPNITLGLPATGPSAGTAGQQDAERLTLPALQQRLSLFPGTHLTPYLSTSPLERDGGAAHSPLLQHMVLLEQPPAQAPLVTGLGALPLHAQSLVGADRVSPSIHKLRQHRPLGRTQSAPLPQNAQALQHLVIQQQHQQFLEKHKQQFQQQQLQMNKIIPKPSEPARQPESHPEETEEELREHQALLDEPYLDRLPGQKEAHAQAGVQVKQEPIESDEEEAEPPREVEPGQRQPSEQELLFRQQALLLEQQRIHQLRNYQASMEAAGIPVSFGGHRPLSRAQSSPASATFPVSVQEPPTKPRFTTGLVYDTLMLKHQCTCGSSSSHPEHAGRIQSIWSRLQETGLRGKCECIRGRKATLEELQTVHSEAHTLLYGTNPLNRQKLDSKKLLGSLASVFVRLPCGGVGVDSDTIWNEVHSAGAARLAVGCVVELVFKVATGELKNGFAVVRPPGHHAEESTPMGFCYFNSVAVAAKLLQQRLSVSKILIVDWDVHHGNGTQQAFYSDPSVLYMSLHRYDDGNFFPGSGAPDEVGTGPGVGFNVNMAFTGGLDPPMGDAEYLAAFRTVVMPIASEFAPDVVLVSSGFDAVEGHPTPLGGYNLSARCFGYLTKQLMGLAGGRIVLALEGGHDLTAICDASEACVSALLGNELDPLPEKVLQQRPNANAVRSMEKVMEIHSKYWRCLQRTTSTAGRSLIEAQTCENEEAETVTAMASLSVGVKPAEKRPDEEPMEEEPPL
Method in brief: (§2)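 Human HDACs expressed as Strep-tagged fusions in transiently transfected HEK293/T17 cells, purified by Strep-Tactin. Substrate at 10 µM: Ac-GAK(Ac)-AMC for HDAC1/6, Boc-Lys(TFA)-AMC for the others. Reaction 30 min at 37 °C, trypsin stop, fluorescence 365/440 nm. 10-point 3-fold series from 100 µM, mean of two experiments.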

[11] = molecular target: T1, Protein deacetylase HDAC6; experiment: Inhibition of recombinant human HDAC6 expressed in HEK293T/17 cells using Ac-GAK(Ac)-AMC as substrate preincubated for 10 mins followed by substrate addition and measured after 30 mins by fluorescence-based assay
Histone deacetylase 1 [12] = molecular target: T2, Histone deacetylase 1; experiment: Inhibition of recombinant human HDAC1 expressed in HEK293T/17 cells using Ac-GAK(Ac)-AMC as substrate preincubated for 10 mins followed by substrate addition and measured after 30 mins by fluorescence-based assay
Method in brief: as §2

Histone deacetylase 8 = molecular target: T3, Histone deacetylase 8 (Homo sapiens, UniProt Q9BY41); experiment: Inhibition of recombinant human HDAC8 expressed in HEK293T/17 cells using Boc-Lys(TFA)-AMC as substrate preincubated for 10 mins followed by substrate addition and measured after 30 mins by fluorescence-based assay
T3 sequence (Q9BY41 whole entry): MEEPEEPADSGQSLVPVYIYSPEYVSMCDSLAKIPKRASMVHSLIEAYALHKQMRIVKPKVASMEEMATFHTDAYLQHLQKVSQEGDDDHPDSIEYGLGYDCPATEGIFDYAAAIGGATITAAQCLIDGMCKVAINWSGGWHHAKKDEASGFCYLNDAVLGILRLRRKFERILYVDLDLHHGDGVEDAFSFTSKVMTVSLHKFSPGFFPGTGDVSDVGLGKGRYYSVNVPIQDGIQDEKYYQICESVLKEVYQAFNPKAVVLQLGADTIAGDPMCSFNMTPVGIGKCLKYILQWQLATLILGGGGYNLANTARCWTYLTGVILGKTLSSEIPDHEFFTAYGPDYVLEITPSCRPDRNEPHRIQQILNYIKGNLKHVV
Method in brief: as §2

Histone deacetylase 5 = Histone deacetylase 5 (Homo sapiens, UniProt Q9UQL6); experiment: Inhibition of recombinant human HDAC5 expressed in HEK293T/17 cells using Boc-Lys(TFA)-AMC as substrate preincubated for 10 mins followed by substrate addition and measured after 30 mins by fluorescence-based assay
Histone deacetylase 5, sequence (Q9UQL6 whole entry): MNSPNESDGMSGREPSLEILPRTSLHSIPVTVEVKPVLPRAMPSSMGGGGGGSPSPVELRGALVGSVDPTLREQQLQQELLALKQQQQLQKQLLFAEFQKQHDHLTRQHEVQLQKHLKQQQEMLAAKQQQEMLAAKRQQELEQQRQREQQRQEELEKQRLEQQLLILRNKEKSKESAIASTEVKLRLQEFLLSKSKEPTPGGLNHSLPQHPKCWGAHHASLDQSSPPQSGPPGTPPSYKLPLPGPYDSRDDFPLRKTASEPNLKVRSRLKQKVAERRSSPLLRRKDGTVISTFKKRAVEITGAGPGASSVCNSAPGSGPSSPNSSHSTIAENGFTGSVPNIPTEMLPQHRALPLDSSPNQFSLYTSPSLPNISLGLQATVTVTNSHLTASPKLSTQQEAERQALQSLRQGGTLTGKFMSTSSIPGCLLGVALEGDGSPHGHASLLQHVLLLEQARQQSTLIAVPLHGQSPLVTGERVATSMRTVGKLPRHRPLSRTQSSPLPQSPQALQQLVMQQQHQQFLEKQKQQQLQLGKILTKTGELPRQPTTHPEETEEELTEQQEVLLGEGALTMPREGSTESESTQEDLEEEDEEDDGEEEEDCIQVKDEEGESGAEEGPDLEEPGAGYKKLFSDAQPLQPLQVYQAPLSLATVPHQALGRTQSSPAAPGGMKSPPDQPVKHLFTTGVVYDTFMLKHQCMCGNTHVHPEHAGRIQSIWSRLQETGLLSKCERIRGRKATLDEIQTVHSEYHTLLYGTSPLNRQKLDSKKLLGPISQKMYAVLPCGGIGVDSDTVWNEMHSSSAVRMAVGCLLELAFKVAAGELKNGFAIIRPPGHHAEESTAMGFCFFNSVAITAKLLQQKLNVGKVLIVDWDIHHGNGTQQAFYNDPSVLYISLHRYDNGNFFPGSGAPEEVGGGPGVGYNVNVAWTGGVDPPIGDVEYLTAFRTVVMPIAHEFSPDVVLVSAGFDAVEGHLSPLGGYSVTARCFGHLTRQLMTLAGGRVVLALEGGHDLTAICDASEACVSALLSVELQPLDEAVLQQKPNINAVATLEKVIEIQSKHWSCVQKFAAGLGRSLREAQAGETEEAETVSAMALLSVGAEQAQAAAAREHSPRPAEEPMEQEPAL
Method in brief: as §2

Histone deacetylase 9 = Histone deacetylase 9 (Homo sapiens, UniProt Q9UKV0); experiment: Inhibition of recombinant human HDAC9 expressed in HEK293T/17 cells using Boc-Lys(TFA)-AMC as substrate preincubated for 10 mins followed by substrate addition and measured after 30 mins by fluorescence-based assay
Histone deacetylase 9, sequence (Q9UKV0 whole entry): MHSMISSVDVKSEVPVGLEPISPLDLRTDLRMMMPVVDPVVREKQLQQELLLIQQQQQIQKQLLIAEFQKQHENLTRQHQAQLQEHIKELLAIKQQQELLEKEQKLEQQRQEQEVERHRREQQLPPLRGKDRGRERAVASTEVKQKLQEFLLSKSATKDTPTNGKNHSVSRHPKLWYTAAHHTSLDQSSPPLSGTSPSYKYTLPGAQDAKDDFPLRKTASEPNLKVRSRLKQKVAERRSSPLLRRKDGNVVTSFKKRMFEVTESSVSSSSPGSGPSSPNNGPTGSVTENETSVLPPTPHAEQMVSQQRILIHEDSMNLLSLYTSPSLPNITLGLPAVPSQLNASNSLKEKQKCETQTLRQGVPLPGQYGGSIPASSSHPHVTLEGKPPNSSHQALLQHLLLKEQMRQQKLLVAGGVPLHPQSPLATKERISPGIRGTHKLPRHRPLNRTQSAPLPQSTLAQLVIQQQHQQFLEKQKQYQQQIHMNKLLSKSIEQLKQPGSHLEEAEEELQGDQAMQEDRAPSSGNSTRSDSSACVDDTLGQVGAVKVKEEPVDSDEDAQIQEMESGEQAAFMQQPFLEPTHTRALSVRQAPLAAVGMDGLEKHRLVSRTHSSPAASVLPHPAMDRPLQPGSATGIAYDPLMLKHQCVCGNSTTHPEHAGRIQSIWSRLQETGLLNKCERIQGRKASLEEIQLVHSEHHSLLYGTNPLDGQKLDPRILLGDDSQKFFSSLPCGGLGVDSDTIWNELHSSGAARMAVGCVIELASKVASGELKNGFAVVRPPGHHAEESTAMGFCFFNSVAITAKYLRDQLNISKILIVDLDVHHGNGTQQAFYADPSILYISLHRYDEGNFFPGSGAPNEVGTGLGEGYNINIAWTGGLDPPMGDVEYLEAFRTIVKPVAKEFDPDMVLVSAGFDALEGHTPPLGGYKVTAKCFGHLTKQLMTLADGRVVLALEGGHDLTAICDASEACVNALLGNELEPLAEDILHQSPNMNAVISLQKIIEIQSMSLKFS
Method in brief: as §2

[13] = molecular target: T1, Protein deacetylase HDAC6; experiment: (§3) Inhibition of recombinant N-terminal GST-tagged human HDAC6 (1 to 1215 residues) expressed in baculovirus infected sf9 insect cells using p53 (379 to 382 residues) derived fluorogenic peptide RHKKAc as substrate preincubated for 5 to 10 mins followed by substrate addition and further incubated for 2 hrs by fluorescence assay
Histone deacetylase 11 = molecular target: T4, Histone deacetylase 11 (Homo sapiens, UniProt Q96DB2); experiment: Inhibition of recombinant human HDAC11 expressed in HEK293T/17 cells using Boc-Lys(TFA)-AMC as substrate preincubated for 10 mins followed by substrate addition and measured after 30 mins by fluorescence-based assay
T4 sequence (Q96DB2 whole entry): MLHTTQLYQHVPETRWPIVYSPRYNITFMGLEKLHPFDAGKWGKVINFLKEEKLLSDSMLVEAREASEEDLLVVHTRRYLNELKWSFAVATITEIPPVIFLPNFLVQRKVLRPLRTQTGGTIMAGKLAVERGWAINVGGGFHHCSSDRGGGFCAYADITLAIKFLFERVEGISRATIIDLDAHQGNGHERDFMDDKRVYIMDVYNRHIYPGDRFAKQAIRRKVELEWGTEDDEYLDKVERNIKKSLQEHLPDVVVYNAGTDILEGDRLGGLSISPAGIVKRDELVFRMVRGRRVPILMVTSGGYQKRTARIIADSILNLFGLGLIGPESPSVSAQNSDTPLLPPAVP
Method in brief: as §2

Histone deacetylase 1 [14] = molecular target: T2, Histone deacetylase 1; experiment: as §3, with “full length C-terminal His/FLAG tagged” for “N-terminal GST-tagged”, “HDAC1” for “HDAC6”, “482” for “1215”
Histone deacetylase 1 [15] = molecular target: T2, Histone deacetylase 1; experiment: Inhibition of human recombinant HDAC1 using fluorogenic HDAC substrate by fluorescence assay
Method in brief: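 Human full-length recombinant HDAC1 expressed in Sf9 cells via baculovirus. Substrate was the fluorogenic acetylated p53 379-382 peptide RHKKAc (50 µM) in pH 8.0 Tris buffer with NaCl, KCl, MgCl2, BSA and 1% DMSO final. Enzyme and compound were preincubated 5-10 min, then reacted 2 h at 30 °C. Developer plus TSA stopped the reaction; endpoint fluorescence was read.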

[16] = Induction of apoptosis in mouse SM1 cells at 100 nM by caspase3/7 reagent based luminescence assay; assay type: cell-based; conditions: 0.1 µM
Method in brief: (§4)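 SM1 cells treated with HDAC inhibitors, with pan-HDACi and assay controls on every plate. ApoTox-Glo triplex readout: viability fluorescence 400Ex/505Em, cytotoxicity fluorescence 485Ex/520Em, then caspase 3/7 reagent read by luminescence for apoptosis.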

[17] = Cytotoxicity against mouse SM1 cells at 100 nM by ApoTox-Glo triplex assay; assay type: cell-based; conditions: 0.1 µM
Method in brief: as §4

half-life [3]: 85 min
half-life [5]: 16 min
SMILES: CC(C)(C)OC(=O)Nc1ccc(-c2cc(C(=O)NCCc3cc(C(=O)NO)no3)no2)cc1
Ratio IC50 (Homo sapiens [1]): 2820
Activity (Salmonella typhimurium [2]): Non-Toxic
Activity (Salmonella typhimurium [4]): Non-Toxic
Activity (Salmonella typhimurium [6]): Non-Toxic
Activity (Salmonella typhimurium [7]): Non-Toxic

IC50 [8]: 0.014 µM
Ratio IC50 (Homo sapiens [9]): 535
IC50 (Histone deacetylase 1 [10]): 7.5 µM
SMILES: O=C(NO)c1ccc(CNCc2csc3ccccc23)cc1

IC50 (Histone deacetylase 4): 3.53 µM
IC50 [11]: 0.002 µM
IC50 (Histone deacetylase 1 [12]): 0.034 µM
IC50 (Histone deacetylase 8): 0.92 µM
IC50 (Histone deacetylase 5): 3.12 µM
IC50 (Histone deacetylase 9): 3.07 µM
IC50 [13]: 0.028 µM
IC50 (Histone deacetylase 11): 1.05 µM
IC50 (Histone deacetylase 1 [14]): 0.2 µM
SMILES: O=C(NO)c1ccc(CNC(=O)c2ccc(Cl)c(Cl)c2)cc1

IC50 (Histone deacetylase 1 [15]): > 1 µM
SMILES: CN(Cc1ccc(C(=O)NO)cc1F)CC12CC3CC(CC(C3)C1)C2

SMILES: Cc1[nH]c2ccccc2c1CCNCc1ccc(/C=C/C(=O)NO)cc1 [PANOBINOSTAT]
Activity [16]: Toxic
Activity [17]: Toxic
